Experimental data published in ChEMBL document CHEMBL3414544, “PAINS in the assay: chemical mechanisms of assay interference and promiscuous enzymatic inhibition observed during a sulfhydryl-scavenging HTS” (J Med Chem, 2015).
Activity calls are given as the source filed them.

Tests used:
[1] = Fluorescence quenching in HTS buffer with 20 uM 7-diethylamino-3-(4'-maleimidyl-phenyl)-4-methylcoumarin assessed as fluorescence signal reduction at 10 uM after 10 mins; assay type: physicochemical
[2] = Fluorescence quenching in HTS buffer with […] CoA assessed as fluorescence signal reduction at 10 uM after 10 mins; assay type: physicochemical
[3] = molecular target: T1, Histone acetyltransferase RTT109 (Saccharomyces cerevisiae (strain ATCC 204508 / S288c) (Baker's yeast)) (UniProt Q07794); assay: Inhibition of Vps75-stimulated recombinant Saccharomyces cerevisiae histone acetyltransferase Rtt109 assessed as H3K27 acetylated product at […] after 45 mins by Slot bolt inhibiton assay
T1 sequence (whole entry): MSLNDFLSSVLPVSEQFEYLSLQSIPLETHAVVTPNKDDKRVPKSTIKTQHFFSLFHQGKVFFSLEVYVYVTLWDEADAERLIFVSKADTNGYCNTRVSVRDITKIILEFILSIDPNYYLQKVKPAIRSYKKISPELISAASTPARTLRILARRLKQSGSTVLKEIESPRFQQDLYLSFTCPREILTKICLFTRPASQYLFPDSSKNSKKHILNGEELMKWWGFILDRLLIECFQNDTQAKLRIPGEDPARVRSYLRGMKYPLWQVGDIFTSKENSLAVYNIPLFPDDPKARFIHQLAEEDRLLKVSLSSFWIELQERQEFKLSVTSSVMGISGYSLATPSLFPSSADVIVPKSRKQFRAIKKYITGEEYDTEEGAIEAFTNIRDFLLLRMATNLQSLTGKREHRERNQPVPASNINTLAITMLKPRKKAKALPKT

[4] = Fluorescence quenching assessed as fluorescence signal reduction at 10 uM after 10 mins; assay type: physicochemical
How it was run: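 CPM (20 μM final) and CoA (5 μM final) reacted to completion in assay buffer (stable plateau, usually ~5 min); adduct solution added to wells preplated with compound; shaken 5 min, equilibrated 5 min at room temperature; fluorescence intensity read as percent signal reduction versus DMSO controls. Flagged as quencher at >20% signal reduction at 10 μM final compound.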

[5] = molecular target: T1, Histone acetyltransferase RTT109 (Saccharomyces cerevisiae (strain ATCC 204508 / S288c) (Baker's yeast)); assay: Inhibition of Vps75-stimulated recombinant Saccharomyces cerevisiae histone acetyltransferase Rtt109 assessed as H3K56 acetylated product at […] after 45 mins by Slot bolt inhibiton assay
[6] = Fluorescence quenching in HTS buffer assessed as fluorescence signal reduction at 10 uM after 10 mins; assay type: physicochemical
[7] = molecular target: T2, Histone acetyltransferase RTT109 (Saccharomyces cerevisiae (strain ATCC 204508 / S288c) (Baker's yeast), UniProt Q07794); assay: Inhibition of Vps75-stimulated recombinant Saccharomyces cerevisiae histone acetyltransferase Rtt109 using Asf1-dH3-H4 as substrate assessed as coenzyme A production after 45 mins by CPM based HTS assay
T2 sequence (Q07794 whole entry): T1 sequence (whole entry)
How it was run: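 Recombinant Rtt109–Vps75 at 50 nM, with Asf1–dH3–H4 as substrate and acetyl-CoA as acetyl donor. Buffer contained freshly prepared 0.01% Triton X-100. The CoA product was detected by fluorescence of its CPM adduct. Plates had Z′ ≥0.5. IC50 came from a four-parameter variable-slope fit.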

Row | IC50 [7] | SMILES | Activity [1] | Activity [2] | Activity [3] | Activity [4] | Activity [5] | Activity [6] | IC50 ([7]; read-out: IC50) [µM]
1 | – | O=[N+]([O-])c1ccc(Sc2nnc[nH]2)c2nsnc12 | Not Active | Not Active | Active | Not Active | Active | Not Active | 1.7
2 | – | CC(C)(C)c1ccc(S(=O)(=O)Nc2ccc(O)c(Cl)c2)cc1 | Not Active | Not Active | inactive | Not Active | inactive | Not Active | 75
3 | – | O=C1C=CC(=O)N1c1ccc2ccccc2c1 | Not Active | Not Active | Active | Not Active | Active | Not Active | 3.6
4 | – | Cc1ccc(S(=O)(=O)C[n+]2sc(N(c3ccccc3)c3ccccc3)nc2-c2ccccc2)cc1.[Cl-] | Not Active | Not Active | – | Not Active | – | Not Active | 26
5 | – | O=[N+]([O-])c1ccc2nonc2c1Sc1nc2ccccc2[nH]1 | Not Active | Not Active | Active | Not Active | Active | Not Active | 3.4
6 | – | O=[N+]([O-])c1cccc(S(=O)(=O)Nc2cc(SCc3ccccc3)c(O)c3ccccc23)c1 | Not Active | Not Active | Active | Not Active | Active | Not Active | 2
7 | – | COc1ccc(N2C(=O)CC(Sc3n[nH]c(-c4ccc(C)cc4)n3)C2=O)cc1 (configuration not stated) | Not Active | Not Active | Active | Not Active | Active | Not Active | 10
8 | – | O=[N+]([O-])c1cccc(S(=O)(=O)Nc2cc(Br)c(O)c3ccccc23)c1 | Not Active | Not Active | Active | Not Active | Active | Not Active | 5.4
9 | – | O=C1C=CC(=O)N1c1ccc(Oc2ccccc2)cc1 | Not Active | Not Active | Active | Not Active | Active | Not Active | 3
10 | – | CN(C)c1nc(-c2ccccc2)[n+](C)s1.[O-][Cl+3]([O-])([O-])[O-] | Not Active | Not Active | Active | Not Active | Active | Not Active | 5.3
11 | – | COc1ccc(-c2nnc(Sc3ccc([N+](=O)[O-])c4nonc34)[nH]2)cc1 | Not Active | Not Active | Active | Not Active | Active | Not Active | 2.3
12 | – | O=S(=O)(Nc1cc(SCc2ccco2)c(O)c2ccccc12)c1ccccc1 | Not Active | Not Active | Active | Not Active | Active | Not Active | 2.1
13 | – | O=C1CC(Sc2nncn2-c2ccccc2)C(=O)N1c1cc(Cl)cc(Cl)c1 (configuration not stated) | Not Active | Not Active | Active | Not Active | Active | Not Active | 16
14 | – | O=S(=O)(Nc1cc(Sc2nc3ccccc3s2)c(O)c2ccccc12)c1ccccc1 | Not Active | Not Active | Active | Not Active | Active | Not Active | 9.9
15 | – | COc1ccc(N2C(=O)C=CC2=O)cc1 | Not Active | Not Active | Active | Not Active | Active | Not Active | 9.2
16 | – | COc1ccc(Cc2nnc(SC3=CS(=O)(=O)c4ccccc43)o2)cc1 | Not Active | Not Active | Active | Not Active | Active | Not Active | 7.1
17 | – | [Br-].c1ccc(C[n+]2sc(Nc3ccccc3)nc2-c2ccccc2)cc1 | Not Active | Not Active | – | Not Active | – | Not Active | 3.1
18 | – | Cc1ccc(N2C(=O)C=CC2=O)cc1 | Not Active | Not Active | Active | Not Active | Active | Not Active | 6
19 | – | [Br-].c1ccc(CNc2nc(-c3ccccc3)[n+](-c3ccccc3)s2)cc1 | Not Active | Not Active | Active | Not Active | Active | Not Active | 2.4
20 | – | O=S(=O)(Nc1cc(Br)c(O)c2ccccc12)c1ccc(F)cc1 | Not Active | Not Active | Active | Not Active | Active | Not Active | 4.4
21 | – | O=[N+]([O-])c1ccc(Sc2nnc(-c3ccccc3)o2)c2nonc12 | Not Active | Not Active | Active | Not Active | Active | Not Active | 1.1
22 | – | O=C(O)CSc1cc(Cl)c2nonc2c1[N+](=O)[O-] | Not Active | Not Active | Active | Not Active | Active | Not Active | 17
23 | Not Active | O=C(O)CSc1cc(NS(=O)(=O)c2cccc([N+](=O)[O-])c2)c2ccccc2c1O | Active | Not Active | – | Not Active | – | Not Active | –
24 | Not Active | CC(C)(C)c1ccc(S(=O)(=O)Nc2cc(SCC(=O)O)c(O)c3ccccc23)cc1 | Active | Not Active | – | Not Active | – | Not Active | –
25 | – | [Cl-].c1ccc(C[n+]2sc(Nc3ccccc3)nc2-c2ccccc2)cc1 | Not Active | Not Active | – | Not Active | – | Not Active | 3.1
26 | Not Active | CC(C)c1ccc(S(=O)(=O)Nc2cc(SCCC(=O)O)c(O)c3ccccc23)cc1 | Active | Not Active | – | Not Active | – | Not Active | –
27 | – | Cc1ccc(S(=O)(=O)C[n+]2sc(N(c3ccccc3)c3ccccc3)nc2-c2ccccc2)cc1.[Br-] | Not Active | Not Active | – | Not Active | – | Not Active | 42
28 | – | O=S(=O)(Nc1cc(Br)c(O)c2ccccc12)c1ccc2ccccc2c1 | Not Active | Not Active | inactive | Not Active | Active | Not Active | –
29 | – | O=S1(=O)C=C(Sc2nn(-c3ccccc3)c(=S)s2)c2ccccc21 | Not Active | Not Active | Active | Not Active | Active | Not Active | –
